ChEMBL document CHEMBL3525913, “Metabolism-dependent inhibition of CYP3A4 by lapatinib: evidence for formation of a metabolic intermediate complex with a nitroso/oxime metabolite formed via a nitrone intermediate” (Drug Metab Dispos, 2013)

Tests used:
Cytochrome P450 3A5 = Cytochrome P450 3A5 (Homo sapiens, UniProt P20815); assay: Activity of recombinant CYP3A5 (unknown origin) assessed as compound formation treated with lapatinib at 50 uM by LC/MS/MS analysis; type: ADME; conditions: recombinant enzyme
Cytochrome P450 3A5, sequence (P20815 whole entry): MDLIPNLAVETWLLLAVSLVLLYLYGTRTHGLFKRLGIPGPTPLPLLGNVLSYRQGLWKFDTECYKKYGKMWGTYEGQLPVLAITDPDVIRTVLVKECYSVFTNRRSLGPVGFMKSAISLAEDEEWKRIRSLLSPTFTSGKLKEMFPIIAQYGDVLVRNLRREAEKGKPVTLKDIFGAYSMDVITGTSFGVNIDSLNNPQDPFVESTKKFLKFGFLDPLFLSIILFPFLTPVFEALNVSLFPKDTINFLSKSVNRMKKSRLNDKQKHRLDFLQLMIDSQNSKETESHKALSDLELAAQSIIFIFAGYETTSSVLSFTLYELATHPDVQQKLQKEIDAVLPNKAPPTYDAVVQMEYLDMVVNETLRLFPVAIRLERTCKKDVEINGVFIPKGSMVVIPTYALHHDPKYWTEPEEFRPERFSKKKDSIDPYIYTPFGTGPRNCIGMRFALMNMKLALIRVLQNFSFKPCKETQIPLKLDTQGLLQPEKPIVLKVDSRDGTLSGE
Summary of the method: (§1)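 Lapatinib 50 μM (added in DMSO) incubated 30 min at 37°C in 100 mM potassium phosphate pH 7.4 with HLM 1 mg/mL or recombinant CYP3A4+b5 / CYP3A5+b5 100 pmol/mL. Reaction started with NADPH 1 mM. Protein re-isolated by ultracentrifugation (100,000 x g, 4°C, 60 min), washed (KCl/EDTA), resuspended in phosphate buffer, ±2 mM ferricyanide 10 min 37°C, quenched with acetonitrile, then high-resolution LC/MS profiling.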

Cytochrome P450 3A4 = Cytochrome P450 3A4 (Homo sapiens, UniProt P08684); assay: Activity of recombinant CYP3A4 (unknown origin) assessed as compound formation treated with lapatinib at 50 uM by LC/MS/MS analysis; type: ADME; conditions: recombinant enzyme; summary of the method: as §1
Cytochrome P450 3A4, sequence (P08684 whole entry): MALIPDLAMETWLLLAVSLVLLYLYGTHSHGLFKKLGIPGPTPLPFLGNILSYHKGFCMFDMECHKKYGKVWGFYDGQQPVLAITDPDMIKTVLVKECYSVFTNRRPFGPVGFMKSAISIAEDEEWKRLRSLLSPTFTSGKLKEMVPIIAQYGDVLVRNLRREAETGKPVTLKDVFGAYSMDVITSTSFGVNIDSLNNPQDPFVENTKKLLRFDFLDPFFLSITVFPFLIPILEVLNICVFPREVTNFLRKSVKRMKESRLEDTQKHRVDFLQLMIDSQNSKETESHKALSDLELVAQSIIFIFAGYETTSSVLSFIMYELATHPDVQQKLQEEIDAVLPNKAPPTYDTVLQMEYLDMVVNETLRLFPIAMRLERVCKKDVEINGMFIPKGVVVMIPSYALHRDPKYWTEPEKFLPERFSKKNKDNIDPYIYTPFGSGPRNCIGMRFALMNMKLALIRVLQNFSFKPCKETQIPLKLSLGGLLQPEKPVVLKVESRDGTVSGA

[1] = Retention time of the compound by LC/MS/MS analysis relative to lapatinib; type: physicochemical
Summary of the method: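 Phenyl UPLC column (1.7 μm, 2.1 x 100 mm), 0.1% formic acid in water/acetonitrile, 0.4 mL/min. Gradient: 10% organic for 1 min, to 90% over 13 min, held 0.5 min. Detection by accurate-mass MS. Retention times expressed relative to lapatinib.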

Liver microsome = assay: Drug level in human liver microsomes treated with lapatinib at 50 uM by LC/MS/MS analysis; type: ADME; summary of the method: as §1

| Drug metabolism (Cytochrome P450 3A5) | Drug metabolism (Cytochrome P450 3A4) | Ratio [1] | Drug metabolism (Liver microsome) | SMILES |
| --- | --- | --- | --- | --- |
| metabolite_detected | metabolite_detected | 0.5 | metabolite_detected | CS(=O)(=O)CCNCc1ccc(-c2ccc3ncnc(Nc4ccc(O)c(Cl)c4)c3c2)o1 |
| metabolite_detected | metabolite_detected | 1.14 | metabolite_detected | CS(=O)(=O)CCN(O)Cc1ccc(-c2ccc3ncnc(Nc4ccc(OCc5cccc(F)c5)c(Cl)c4)c3c2)o1 |
| metabolite_detected | metabolite_detected | 1.18 | metabolite_detected | O/N=C/c1ccc(-c2ccc3ncnc(Nc4ccc(OCc5cccc(F)c5)c(Cl)c4)c3c2)o1 |
| metabolite_detected | metabolite_detected | 0.97 | metabolite_detected | NCc1ccc(-c2ccc3ncnc(Nc4ccc(OCc5cccc(F)c5)c(Cl)c4)c3c2)o1 |
